Test results published in ChEMBL document CHEMBL1137899, “Glycosylated dihydrochalcones as potent and selective sodium glucose co-transporter 2 (SGLT2) inhibitors” (Bioorg Med Chem Lett, 2004).
pKi: −log10 of the molar value.

Experiments:
[1] = biological target: T1, Sodium/glucose cotransporter 2 (Homo sapiens, UniProt P31639); assay: In vitro inhibition of Na-dependent [14C]AMG uptake in CHO-K1 cells expressing human sodium glucose co-transporter 2; format: functional, cell-based
T1 sequence (P31639 whole entry): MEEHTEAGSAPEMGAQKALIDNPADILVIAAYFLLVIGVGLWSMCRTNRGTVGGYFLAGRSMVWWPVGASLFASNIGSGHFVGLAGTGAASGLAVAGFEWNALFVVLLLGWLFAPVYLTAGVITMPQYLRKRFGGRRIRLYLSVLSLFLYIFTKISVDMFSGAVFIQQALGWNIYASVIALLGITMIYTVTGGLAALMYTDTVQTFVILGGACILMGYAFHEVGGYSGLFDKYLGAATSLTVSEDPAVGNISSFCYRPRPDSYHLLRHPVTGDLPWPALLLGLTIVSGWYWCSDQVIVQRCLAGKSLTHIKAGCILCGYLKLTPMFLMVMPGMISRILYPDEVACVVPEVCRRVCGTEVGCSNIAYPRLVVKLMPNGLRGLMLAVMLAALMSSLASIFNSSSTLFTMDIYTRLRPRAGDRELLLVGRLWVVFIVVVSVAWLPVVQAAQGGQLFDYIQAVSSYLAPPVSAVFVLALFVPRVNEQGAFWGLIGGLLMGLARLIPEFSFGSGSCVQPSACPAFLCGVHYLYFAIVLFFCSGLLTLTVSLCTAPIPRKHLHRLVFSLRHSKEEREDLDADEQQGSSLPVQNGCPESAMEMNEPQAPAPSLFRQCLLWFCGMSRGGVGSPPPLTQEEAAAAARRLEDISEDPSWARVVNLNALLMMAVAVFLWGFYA
In short: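 CHO-K1 cells overexpressing human SGLT2 pre-treated with compound for 15 min with or without NaCl, then labelled with 14C-alpha-methylglucopyranoside (AMG, nonmetabolizable glucose analogue); sodium-dependent uptake of label measured.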

[2] = Metabolic half-life as a measure of human liver microsomal stability was determined at 5 uM; format: ADME; conditions: liver microsomes
[3] = (§1) In vivo ability to induce urinary glucose excretion in male Zucker Diabetic Fatty (ZDF) rats at 3 mg/kg i.v. dose; format: ADME, organism-based, Urine; design: dose 3 mg/kg, route intravenous; conditions: rat, iv
In short: (§2)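 Male ZDF rats, 7–8 weeks, fasted 12 h; compound or vehicle (10% Solutol) given i.v. at 2 mL/kg. Oral glucose challenge (4 mL/kg of 50% solution) 1 h later, rats then placed in metabolism cages with free water access; urine collected for 4 h, glucose quantified with Trinder reagent.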

Rattus norvegicus = assay: as §1; format: functional, Urine; conditions: route intravenous; in short: as §2

Compound: O=C(CCc1ccc2ccccc2c1)c1c(O)cc(F)cc1O[C@@H]1O[C@H](CO)[C@@H](O)[C@H](O)[C@H]1O
- pKi [1]: 7.15

Compound: CC(C)c1cc(O)c(C(=O)CCc2ccc3ccccc3c2)c(O[C@@H]2O[C@H](CO)[C@@H](O)[C@H](O)[C@H]2O)c1
- pKi [1]: 6.82

Compound: Cc1cc(O)c(C(=O)CCc2ccc3occc3c2)c(O[C@@H]2O[C@H](CO)[C@@H](O)[C@H](O)[C@H]2O)c1
- pKi [1]: 8.40
- half-life at 5 µM [2]: 24 min
- Excreted glucose [3]: 1189 mg

Compound: Cc1cc(O)c(C(=O)CCc2ccsc2)c(O[C@@H]2O[C@H](CO)[C@@H](O)[C@H](O)[C@H]2O)c1
- pKi [1]: 7.15

Compound: CCOc1ccc(CCC(=O)c2c(O)cc(CC)cc2O[C@@H]2O[C@H](CO)[C@@H](O)[C@H](O)[C@H]2O)cc1
- pKi [1]: 7.52
- half-life at 5 µM [2]: > 45 min

Compound: CCc1cc(O)c(C(=O)CCc2ccc3ccccc3c2)c(O[C@@H]2O[C@H](CO)[C@@H](O)[C@H](O)[C@H]2O)c1
- pKi [1]: 8.00

Compound: Cc1cc(O)c(C(=O)CCc2ccoc2)c(O[C@@H]2O[C@H](CO)[C@@H](O)[C@H](O)[C@H]2O)c1
- pKi [1]: 6.64

Compound: O=C(CCc1ccc2ccccc2c1)c1c(O)cc(Cl)cc1O[C@@H]1O[C@H](CO)[C@@H](O)[C@H](O)[C@H]1O
- pKi [1]: 7.52

Compound: Cc1cc(N)c(C(=O)CCc2ccc3c(c2)OCCO3)c(O[C@@H]2O[C@H](CO)[C@@H](O)[C@H](O)[C@H]2O)c1
- pKi [1]: 6.54

Compound: O=C(CCc1ccc2c(c1)OCCO2)c1c(O)cc(Cl)cc1O[C@@H]1O[C@H](CO)[C@@H](O)[C@H](O)[C@H]1O
- pKi [1]: 7.70

Compound: Cc1cc(O)c(C(=O)CCc2ccc3c(c2)OCCO3)c(O[C@@H]2O[C@H](CO)[C@@H](O)[C@H](O)[C@H]2O)c1
- Excreted glucose (Rattus norvegicus): 608 mg
- pKi [1]: 8.05
- half-life at 5 µM [2]: > 45 min

Compound: CCOc1ccc(CCC(=O)c2c(O)cc(C(C)C)cc2O[C@@H]2O[C@H](CO)[C@@H](O)[C@H](O)[C@H]2O)cc1
- pKi [1]: 6.96

Compound: CCOc1ccc(CCC(=O)c2c(O)cc(C)cc2O[C@@H]2O[C@H](CO)[C@@H](O)[C@H](O)[C@H]2O)cc1
- pKi [1]: 8.00
- half-life at 5 µM [2]: > 45 min

Compound: Cc1cc(O)c(C(=O)CCc2ccc3ccccc3c2)c(O[C@@H]2O[C@H](CO)[C@@H](O)[C@H](O)[C@H]2O)c1
- pKi [1]: 8.00

Compound: Cc1cc(O)c(C(=O)CCC2CCCCC2)c(O[C@@H]2O[C@H](CO)[C@@H](O)[C@H](O)[C@H]2O)c1
- pKi [1]: 7.40

Compound: CCc1cc(O)c(C(=O)CCc2ccc3c(c2)OCCO3)c(O[C@@H]2O[C@H](CO)[C@@H](O)[C@H](O)[C@H]2O)c1
- pKi [1]: 8.00

Compound: CCOc1ccc(CCC(=O)c2c(N)cc(C)cc2O[C@@H]2O[C@H](CO)[C@@H](O)[C@H](O)[C@H]2O)cc1
- pKi [1]: 5.89

Compound: Cc1cc(N)c(C(=O)CCc2ccc3ccccc3c2)c(O[C@@H]2O[C@H](CO)[C@@H](O)[C@H](O)[C@H]2O)c1
- pKi [1]: 6.28

Compound: CCOc1ccc(CCC(=O)c2c(O)cc(Cl)cc2O[C@@H]2O[C@H](CO)[C@@H](O)[C@H](O)[C@H]2O)cc1
- pKi [1]: 7.10

Compound: CCOc1ccc(CCC(=O)c2c(Cl)cccc2O[C@@H]2O[C@H](CO)[C@@H](O)[C@H](O)[C@H]2O)cc1
- pKi [1]: < 5.77

Compound: CC(C)c1cc(O)c(C(=O)CCc2ccc3c(c2)OCCO3)c(O[C@@H]2O[C@H](CO)[C@@H](O)[C@H](O)[C@H]2O)c1
- pKi [1]: 7.70

Compound: O=C(CCc1ccc2ccccc2c1)c1c(Cl)cccc1O[C@@H]1O[C@H](CO)[C@@H](O)[C@H](O)[C@H]1O
- pKi [1]: < 5.77

Compound: O=C(CCc1ccc2c(c1)OCCO2)c1c(Cl)cccc1O[C@@H]1O[C@H](CO)[C@@H](O)[C@H](O)[C@H]1O
- pKi [1]: < 5.77
